Screens from PubChem BioAssay.
TAAR1 antag = human TAAR1 antagonists, primary screen, Fluo-8 calcium fluorescence, CHO RD-HGA16 cells; AID 624466, 2012; Trace amine-associated receptor 1 (Homo sapiens), Q96RJ0; inhibition, % at 3 µM; 360,000 compounds, 1.5% hits; antagonist;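 active means inhibition above a per-plate cutoff, the mean inhibition of test compounds on that plate plus 3 SD, cut at about 49% in these data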;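 further: 0% = DMSO plus EC80 beta-PEA response and 100% = DMSO alone without agonist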
Target sequence (Q96RJ0 whole entry, looked up): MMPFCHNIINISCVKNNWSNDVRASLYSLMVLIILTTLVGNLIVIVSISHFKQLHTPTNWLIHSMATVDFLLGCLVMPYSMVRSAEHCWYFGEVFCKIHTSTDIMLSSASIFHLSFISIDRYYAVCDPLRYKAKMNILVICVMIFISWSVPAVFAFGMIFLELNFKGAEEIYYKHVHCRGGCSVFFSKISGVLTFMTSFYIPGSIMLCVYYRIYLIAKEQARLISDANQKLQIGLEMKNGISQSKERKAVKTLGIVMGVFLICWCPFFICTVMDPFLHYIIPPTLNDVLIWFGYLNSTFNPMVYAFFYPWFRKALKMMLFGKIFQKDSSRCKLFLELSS
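Test system – hTAAR1-expressing CHO RD-HGA16 cells, Gα16-coupled · Reagent – β-PEA at EC80 concentration, post-compound challenge · Compound dosing – 3 µM, single point · Timing – 140 s kinetic read after compound, 140 s after agonist · Detection – Fluo-8 intracellular calcium dye fluorescence, real-time kinetic reads · Control set – DMSO and EC80 PEA controls · Repeats – n of 1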
CHO parental Ca = ATP-evoked calcium signal inhibitors, parental CHO, primary screen, counter-screen for OX1R antagonist project, cell-based, fluorescence, Fluo-8 calcium dye; inhibition, % at 5.6 µM; 330,000 compounds, 0.63% hits; parental CHO-K1, ATP-induced calcium, Fluo-8 fluorescence;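 active means inhibition above that plate's mean sample inhibition plus 3 SD, cut at about 26% in these data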;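 further: 0% = ATP-challenged DMSO wells and 100% = DMSO wells without ATP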
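Assay system – parental CHO cells · Reagent – ATP stimulus · Detection – intracellular calcium via Fluo-8 no-wash fluorescent dye · Evaluation – percent inhibition of ATP-evoked calcium rise, normalized to controls · Controls – ATP wells versus no-ATP DMSO wells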
OX1R antag-1 = antagonists of human orexin 1 receptor (OX1R). 330,000 compounds, 1.8% hits. OX1R-expressing cells, FRET antagonist read-out. AID 485270, 2010. Orexin/Hypocretin receptor type 1 (Homo sapiens), O43613. inhibition, % at 6.6 µM; in the data active means inhibition mostly above about 38%, no sharp cut-off; inactive means mostly below about 40%;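 further: 0% = agonist challenge alone and 100% = reference antagonist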
Target sequence (O43613 whole entry, looked up): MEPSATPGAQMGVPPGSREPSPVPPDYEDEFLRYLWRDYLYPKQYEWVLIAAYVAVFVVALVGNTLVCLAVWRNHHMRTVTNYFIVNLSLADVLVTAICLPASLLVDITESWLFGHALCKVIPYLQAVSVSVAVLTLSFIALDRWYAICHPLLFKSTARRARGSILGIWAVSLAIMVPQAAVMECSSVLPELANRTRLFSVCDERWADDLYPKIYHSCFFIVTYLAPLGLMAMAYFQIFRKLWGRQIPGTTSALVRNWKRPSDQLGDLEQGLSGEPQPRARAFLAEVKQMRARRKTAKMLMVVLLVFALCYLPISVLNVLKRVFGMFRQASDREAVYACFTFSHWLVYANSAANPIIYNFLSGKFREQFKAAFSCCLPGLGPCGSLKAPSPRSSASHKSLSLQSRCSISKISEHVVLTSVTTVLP
OX1R antag-2 = OX1R (HCRTR1) antagonists, primary screen, fluorescence, CHO/OX1R cells, Fluo-8 calcium, orexin A; Orexin/Hypocretin receptor type 1 (Homo sapiens), O43613; Fluo-8 calcium fluorescence; inhibition, % at 5 µM; 330,000 compounds, 0.43% hits;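 active means inhibition above its plate's threshold, mean inhibition of all tested compounds on the plate plus 3 SD, cut at about 37% in these data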;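 further: 0% = orexin A challenge wells and 100% = SB-334867-A antagonist wells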
GPR7 antagonist = GPR7 receptor antagonists, primary screen, cell-based, fluorescence, single concentration | Neuropeptides B/W receptor type 1 (Homo sapiens), P48145 | GPR7-expressing cells, fluorescence antagonist assay | inhibition, % at 4.4 µM | 290,000 compounds, 1.1% hits | AID 1861, 2009; in the data active means inhibition above about 16%, passing the limit was not always enough;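 further: cells stimulated with the agonist NPW; 0% = agonist with vehicle and 100% = vehicle without agonist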
TAAR1 agonist = human TAAR1 agonists, primary screen, Fluo-8 calcium fluorescence, CHO RD-HGA16 cells | activation, % at 3 µM | Trace amine-associated receptor 1 (Homo sapiens), Q96RJ0 | AID 624467, 2012 | vehicle wells 0%, saturating PEA agonist 100% | 360,000 compounds, 0.99% hits;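 active means activation above the mean activation of all test compounds in the run plus 3 SD, cut at about 38% in these data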
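System: CHO-derived RD-HGA16 cells with stable Gα16 and human TAAR1 / Times: 17-24 h plating, Fluo-8 75 min 37 °C, 30 min RT / Technique: calcium-sensitive Fluo-8 signal, excitation 470-495, emission 515-575 nm / Measure: % activation relative to PEA EC100 response / Benchmarks: DMSO and PEA EC100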
OX1R Ca confirm = OX1R (HCRTR1) antagonists, confirmation, fluorescence, CHO/OX1R cells, Fluo-8 calcium, orexin A. shares compounds with OX1R antag-2. orexin A calcium Fluo-8 fluorescence. inhibition, % at 5 µM. 1,100 compounds, 38% hits. AID 492963, 2010; in the data active means inhibition above about 29%;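 further: 0% = agonist challenge alone and 100% = reference antagonist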
CHO Ca triplic = ATP-evoked calcium inhibition in parental CHO, counter-screen for OX1R antagonist project, cell-based, fluorescence, CHO-K1, triplicate. shares compounds with OX1R antag-2. ATP-induced calcium, Fluo-8 fluorescence. inhibition, % at 5.6 µM. 1,100 compounds, 9.3% hits;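 active means inhibition above a per-plate limit, the mean inhibition of that plate's test compounds plus 3 SD, cut at about 25% in these data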;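 further: 0% = ATP challenge with DMSO and 100% = DMSO without ATP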
OX1R HTRF conf = OX1R (HCRTR1) antagonists, confirmation, cell-based, HTRF; shares compounds with OX1R antag-1; OX1R-expressing cells, HTRF antagonist assay; inhibition, % at 6.6 µM; 1,800 compounds, 49% hits; AID 492964, 2010; in the data active means inhibition above about 55%;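 further: CHO cells expressing OX1R stimulated with orexin A at about EC80; 0% = agonist challenge alone and 100% = reference antagonist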
CHO-K1 HTRF = signal inhibition in parental CHO-K1 cells, counter-screen for OX1R antagonist project, cell-based, HTRF | shares compounds with OX1R antag-1 | HTRF counterscreen | inhibition, % at 6.6 µM | 1,800 compounds, 48% hits | AID 493232, 2011; in the data active means inhibition above about 17%;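 further: 0% = agonist challenge with vehicle and 100% = vehicle alone without agonist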
* hit, by the source's call; . = no result shown. Compounds with a hit are over-represented: about 4.6% of the library has one in this group of screens.

SMILES | TAAR1 antag | CHO parental Ca | OX1R antag-1 | OX1R antag-2 | GPR7 antagonist | TAAR1 agonist | OX1R Ca confirm | CHO Ca triplic | OX1R HTRF conf | CHO-K1 HTRF
COc1ccc(CNC(=O)CN(c2ccc(C(C)C)cc2)S(=O)(=O)c2c(C)noc2C)cc1 | -18 | -26 | 9 | -27 | 7 | 2 | . | . | . | .
CCn1c2ccccc2c2nc3ccccc3nc21 | . | -5 | 93* | 27 | -5 | . | 43* | -11 | 93* | -6
COc1ccccc1N1CCN(Cc2cc(=O)oc3cc(C)cc(C)c23)CC1 | -1 | . | . | . | . | 0 | . | . | . | .
Cc1ccc(N(CC(=O)NCCc2ccc(Cl)cc2)S(=O)(=O)c2c(C)noc2C)cc1 | 0 | -32 | 49* | 34 | -1 | -1 | 60* | -16 | 86* | 3
COc1ccc(C(=O)c2oc3ccccc3c2N)cc1 | 23 | -10 | 36 | -5 | -10 | 9 | . | . | . | .
CCNC(=O)Nc1cc(S(=O)(=O)Nc2ccc(OC)cc2)ccc1N1CCOCC1 | . | 14 | 12 | 41* | . | . | 36* | 75* | . | .
COc1ccc(/C=N/Nc2snc(SC)c2C#N)cc1OC | 4 | -17 | 109* | 74* | 2 | 26 | 53* | -2 | 96* | 17*
O=C(COC(=O)c1cccs1)c1ccc2ccccc2c1 | 13 | 20 | 37 | 38 | -9 | 1 | 8 | -3 | . | .
Cc1cc(C(=O)COC(=O)Cc2ccc(Cl)cc2)c(C)n1C | 12 | -12 | 12 | -27 | . | -1 | . | . | . | .
O=C(COC(=O)c1cc(-c2cccc(Br)c2)nc2ccccc12)NCC1CCCO1 (configuration not stated) | 35 | -18 | 86* | 44* | -2 | 6 | 40* | -5 | 68* | 12
O=S1(=O)CC(N2CCN(Cc3ccccc3F)CC2)CN1Cc1cn(Cc2ccc(F)cc2)nn1 (configuration not stated) | -21 | . | . | . | . | 10 | . | . | . | .
COCCN1CCC(CNCc2c(C(=O)N3CCCCC3)nc3c(C)cccn23)C1 (configuration not stated) | -17 | -19 | 11 | -6 | -15 | 3 | . | . | . | .
CCn1c(SCC(=O)Nc2ccc3c(c2)c2ccccc2n3CC)nnc1-c1ccco1 | -6 | -23 | 81* | 64* | 12 | 0 | 35* | -10 | 83* | 3
O=C(CCCN1C(=O)/C(=C\c2ccco2)SC1=S)Nc1ccc2ccccc2c1 | 3 | -9 | 85* | 45* | -11 | 2 | 42* | -17 | 89* | 7
O=S1(=O)CCC(N(N=Cc2ccco2)c2ccccc2)C1 (configuration not stated) | -13 | . | . | . | . | 2 | . | . | . | .
COc1cccc(-c2cc(C(=O)Nc3ccccc3SC)no2)c1 | 14 | -18 | 60* | 76* | -6 | 12 | 71* | -7 | 95* | 13
CCN(CC)c1ccc(/C=N/NC(=O)c2ccc(Br)o2)cc1 | 26 | -11 | 91* | 31 | -8 | 0 | 55* | 4 | 90* | 8
CCOc1ccc(N=c2oc3cc(O)ccc3cc2C(=O)NCC2CCCO2)cc1 (configuration not stated) | 17 | -4 | 20 | -12 | 3 | 0 | . | . | . | .
COc1ccc(Br)cc1/C=C/C(=O)Nc1ccc2ccccc2c1 | 22 | -5 | 91* | 46* | -5 | 3 | 29 | -4 | 89* | 9
COc1ccc(OC)c(S(=O)(=O)Nc2ccc(Oc3ccccc3)cc2)c1 | 27 | 13 | 10 | 45 | -16 | 27 | 9 | 9 | . | .
CNC(=O)NC(=O)C(C)OC(=O)c1c2c(nc3ccccc13)/C(=C/c1cccs1)CC2 (configuration not stated) | 29 | -21 | 66* | 52* | -9 | 3 | 92* | 0 | 93* | 9
COc1ccc(NS(=O)(=O)c2cccc(NC(=O)COc3ccccc3[N+](=O)[O-])c2)cc1 | 39 | 2 | 19 | 51* | . | 11 | 18 | 9 | . | .
O=C(NC1CCCC1)C(c1ccccc1)N(Cc1ccc(F)cc1)C(=O)c1csnn1 (configuration not stated) | 14 | -30 | 20 | -29 | 5 | -4 | . | . | . | .
Cc1ccc(S(=O)(=O)N2CCCC2C(=O)Nc2nc3c(s2)CCCC3)cc1 (configuration not stated) | 5 | -18 | 78* | 44* | -16 | 3 | 31* | -14 | 93* | 1
O=C(CC1CCCC1)N[C@H](C(=O)N1CCC[C@H]1C(=O)NC1CCCC1)C1CCCCC1 | -29 | . | . | . | . | -1 | . | . | . | .
SMILES | TAAR1 antag | CHO parental Ca | OX1R antag-1 | OX1R antag-2 | GPR7 antagonist | TAAR1 agonist | OX1R Ca confirm | CHO Ca triplic | OX1R HTRF conf | CHO-K1 HTRF
CN1C(=O)[C@H]2[C@@H](c3ccc(C(F)(F)F)cc3)N[C@]3(CCCN(Cc4ccc(Cl)cc4)C3=O)[C@H]2C1=O | 6 | . | . | . | . | 1 | . | . | . | .
Cc1cccc(NC(=O)c2ccc(F)c(S(=O)(=O)NCc3ccco3)c2)c1 | -25 | -21 | 86* | 58* | 6 | -1 | 44* | -15 | 75* | 3
CSc1cccc(N2CC(C(=O)NCCN3C(=O)S/C(=C\c4cccnc4)C3=O)CC2=O)c1 (configuration not stated) | 1 | -10 | 145* | 33 | . | 0 | 67* | -6 | 112* | 33*
O=C(Nc1ccc(-c2nc3ccccc3o2)cc1)c1cc(-n2cnnc2)ccc1Cl | 32 | 8 | 15 | 5 | -6 | 10 | . | . | . | .
COc1ccc(NC(=O)c2cc([N+](=O)[O-])ccc2O)cc1 | -3 | 15 | 70* | 33 | -17 | 8 | 14 | 0 | 27 | 7
CC(C)(C)OC(=O)N1CCC[C@@H]1C(=O)NCc1ccccc1Cl | -21 | . | . | . | . | 2 | . | . | . | .
CCCn1c(=N)c(C(=O)NCc2ccc3c(c2)OCO3)cc2c(=O)n3cccc(C)c3nc21 | -10 | -17 | 37 | -27 | -2 | 5 | . | . | . | .
O=C(COC(=O)c1cc(-c2cccs2)nc2ccccc12)NC1CCS(=O)(=O)C1 (configuration not stated) | 27 | -6 | 84* | 42* | -10 | 18 | 33* | 8 | 84* | 6
Cc1ccc(OC(F)F)c(NC(=O)Nc2cccc(C(F)(F)F)c2)c1 | . | 1 | 46* | 36 | -8 | . | -14 | 15 | 23 | 1
